Test results as given in ChEMBL document CHEMBL3352503, “An investigation of in vitro cytotoxicity and apoptotic potential of aromatic diselenides” (Bioorg Med Chem Lett, 2014).
The source made the active and inactive calls. No cut-off for these calls is given here.

Assays:
[1] = Cytotoxicity against human HL60 cells after 48 hrs by MTT assay; type: functional, cell-based; settings: HL-60, 48 h
Summary of the method: (§1)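 Cells grown at 37°C, 5% CO2 with 10% heat-inactivated FBS, penicillin, streptomycin and L-glutamine: HL-60 (suspension) in RPMI-1640, PC-3 in MEM. Seeded 6000 cells/well, exposed 48 h to a range of concentrations (DMSO vehicle, final below 1%). MTT (2.5 mg/mL) added for 4 h, formazan dissolved in DMSO, OD at 540 nm (ref. 620 nm); growth vs untreated cells.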

[2] = Cytotoxicity against human PC3 cells after 48 hrs by MTT assay; type: functional, cell-based; settings: PC-3, 48 h; summary of the method: as §1
HT-29 = assay: Cytotoxicity against human HT-29 cells after 48 hrs by MTT assay; type: functional, cell-based; settings: HT-29, 48 h
[3] = Cytotoxicity against human OVCAR5 cells after 48 hrs by MTT assay; type: functional, cell-based; settings: OVCAR-5, 48 h
[4] = Cytotoxicity against human 786-O cells after 48 hrs by MTT assay; type: functional, cell-based; settings: 786-0, 48 h
HL-60 [5] = assay: Induction of apoptosis in human HL60 cells at 10 uM after 24 hrs by propidium iodide staining-based flow cytometry (reference value: 1.49%); type: functional
[6] = Cell cycle arrest in human HL60 cells assessed as accumulation at S phase at 10 uM after 24 hrs by propidium iodide staining-based flow cytometry (reference value: 46.82%); type: functional; settings: HL-60
[7] = Cell cycle arrest in human HL60 cells assessed as accumulation at S phase at 30 uM after 24 hrs by propidium iodide staining-based flow cytometry (reference value: 46.82%); type: functional; settings: HL-60
HL-60 [8] = assay: Induction of apoptosis in human HL60 cells assessed as nuclear fragmentation at 20 to 30 uM after 24 hrs by fluorescent microscopy; type: functional, cell-based
[9] = Cell cycle arrest in human HL60 cells assessed as accumulation at G2 phase at 20 uM after 24 hrs by propidium iodide staining-based flow cytometry (reference value: 2.39%); type: functional; settings: HL-60
HL-60 [10] = assay: Induction of apoptosis in human HL60 cells assessed as membrane blebbing at 20 to 30 uM after 24 hrs by fluorescent microscopy; type: functional, cell-based
HL-60 [11] = assay: Cytotoxicity against human HL60 cells by MTT assay; type: functional, cell-based; settings: TDE = time-dependent effect
Summary of the method: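 Cells grown in RPMI-1640 with 10% heat-inactivated FBS at 37 °C, 5% CO₂, seeded at 6000 cells/well and exposed to test material for 48 hr. DMSO vehicle kept below 1% final. MTT (2.5 mg/mL) added for 4 hr, formazan dissolved in DMSO, OD read at 540 nm (reference 620 nm). Growth calculated as treated vs untreated absorbance.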

HL-60 [12] = assay: Induction of apoptosis in human HL60 cells at 20 uM after 24 hrs by propidium iodide staining-based flow cytometry (reference value: 1.49%); type: functional
HL-60 [13] = assay: Induction of apoptosis in human HL60 cells assessed as chromatin condensation at 20 to 30 uM after 24 hrs by fluorescent microscopy; type: functional, cell-based
[14] = Cell cycle arrest in human HL60 cells assessed as accumulation at G1 phase at 20 uM after 24 hrs by propidium iodide staining-based flow cytometry (reference value: 50.80%); type: functional; settings: HL-60
HL-60 [15] = assay: Induction of apoptosis in human HL60 cells at 30 uM after 24 hrs by propidium iodide staining-based flow cytometry (reference value: 1.49%); type: functional
[16] = Cell cycle arrest in human HL60 cells assessed as accumulation at G1 phase at 30 uM after 24 hrs by propidium iodide staining-based flow cytometry (reference value: 50.80%); type: functional; settings: HL-60
[17] = Cell cycle arrest in human HL60 cells assessed as accumulation at G2 phase at 10 uM after 24 hrs by propidium iodide staining-based flow cytometry (reference value: 2.39%); type: functional; settings: HL-60
[18] = Cell cycle arrest in human HL60 cells assessed as accumulation at G1 phase at 10 uM after 24 hrs by propidium iodide staining-based flow cytometry (reference value: 50.80%); type: functional; settings: HL-60
HL-60 [19] = assay: Induction of apoptosis in human HL60 cells assessed as loss of mitochondrial membrane potential at 30 uM after 24 hrs by Rhodamine-123 staining-based flow cytometric analysis (reference value: 6%); type: functional
[20] = Cell cycle arrest in human HL60 cells assessed as accumulation at G2 phase at 30 uM after 24 hrs by propidium iodide staining-based flow cytometry (reference value: 2.39%); type: functional; settings: HL-60
HL-60 [21] = assay: Induction of apoptosis in human HL60 cells assessed as loss of mitochondrial membrane potential at 20 uM after 24 hrs by Rhodamine-123 staining-based flow cytometric analysis (reference value: 6%); type: functional
[22] = Cell cycle arrest in human HL60 cells assessed as accumulation at S phase at 20 uM after 24 hrs by propidium iodide staining-based flow cytometry (reference value: 46.82%); type: functional; settings: HL-60
HL-60 [23] = assay: Induction of apoptosis in human HL60 cells assessed as loss of mitochondrial membrane potential after 24 hrs by Rhodamine-123 staining-based flow cytometric analysis; type: functional, cell-based
HL-60 [24] = assay: Induction of apoptosis in human HL60 cells assessed as loss of mitochondrial membrane potential at 10 uM after 24 hrs by Rhodamine-123 staining-based flow cytometric analysis (reference value: 6%); type: functional

CCc1ccccc1[Se][Se]c1ccccc1CC
IC50 [1]: 28 µM | IC50 [2]: 43 µM | IC50 (HT-29): 56 µM | IC50 [3]: 38 µM | IC50 [4]: 42 µM

COc1ccc([Se][Se]c2ccc(OC)cc2)cc1
IC50 [1]: 12 µM | IC50 [2]: 27 µM | IC50 (HT-29): 24 µM | IC50 [3]: 26 µM | IC50 [4]: 28 µM

OCc1ccc([Se][Se]c2ccc(CO)cc2)cc1
IC50 [1]: 11 µM | IC50 [2]: 26 µM | IC50 (HT-29): 27 µM | IC50 [3]: 24 µM | IC50 [4]: 30 µM

Cc1ccc([Se][Se]c2ccc(C)cc2)cc1
IC50 [1]: 33 µM | IC50 [2]: 29 µM | IC50 (HT-29): 37 µM | IC50 [3]: 31 µM | IC50 [4]: 29 µM

Cc1cccc(C)c1[Se][Se]c1c(C)cccc1C
IC50 [1]: 27 µM | IC50 [2]: 33 µM | IC50 (HT-29): 35 µM | IC50 [3]: 39 µM | IC50 [4]: 40 µM

Oc1ccccc1[Se][Se]c1ccccc1O
IC50 [1]: 14 µM | IC50 [2]: 25 µM | IC50 (HT-29): 23 µM | IC50 [3]: 21 µM

OCc1ccccc1[Se][Se]c1ccccc1CO
IC50 [1]: 14 µM | IC50 [2]: 28 µM | IC50 (HT-29): 25 µM | IC50 [3]: 16 µM | IC50 [4]: 27 µM

FC(F)(F)c1cc([Se][Se]c2cc(C(F)(F)F)cc(C(F)(F)F)c2)cc(C(F)(F)F)c1
Activity (HL-60 [5]): 2.45% | Activity [6]: 48.4% | Activity [7]: 53.9% | Activity (HL-60 [8]): Active | Activity [9]: 3.78% | IC50 [1]: 8 µM | Activity (HL-60 [10]): Active | inhibition (HL-60 [11]): tde | Activity (HL-60 [12]): 5.65% | IC50 [2]: 13 µM | Activity (HL-60 [13]): Active | Activity [14]: 50.8% | IC50 (HT-29): 21 µM | IC50 [3]: 20 µM | Activity (HL-60 [15]): 23.94% | Activity [16]: 46.1% | Activity [17]: 1.93% | Activity [18]: 49.7% | Activity (HL-60 [19]): 58% | Activity [20]: 0% | IC50 [4]: 24 µM | Activity (HL-60 [21]): 20% | Activity [22]: 45.5% | Activity (HL-60 [23]): Dose-dependent effect | Activity (HL-60 [24]): 11%

c1ccc([Se][Se]c2ccccc2)cc1
IC50 [1]: 32 µM | IC50 [2]: 42 µM | IC50 (HT-29): 31 µM | IC50 [3]: 38 µM | IC50 [4]: 38 µM

c1ccc([Se][Se]c2ccccn2)nc1
IC50 [1]: 28 µM | IC50 [2]: 26 µM | IC50 (HT-29): 30 µM | IC50 [3]: 27 µM | IC50 [4]: 29 µM

Oc1ccc([Se][Se]c2ccc(O)cc2)cc1
IC50 [1]: 13 µM | IC50 [2]: 29 µM | IC50 (HT-29): 37 µM | IC50 [3]: 27 µM | IC50 [4]: 33 µM

Cc1cc(C)cc([Se][Se]c2cc(C)cc(C)c2)c1
IC50 [1]: 23 µM | IC50 [2]: 30 µM | IC50 (HT-29): 36 µM | IC50 [3]: 34 µM | IC50 [4]: 33 µM

c1ccc2c([Se][Se]c3cccc4ccccc34)cccc2c1
IC50 [1]: 16 µM | IC50 [2]: 40 µM | IC50 (HT-29): 34 µM | IC50 [3]: 25 µM | IC50 [4]: 32 µM
